Laboratory results: the RNAGym collection of RNA variant scans (doi:10.1126/science.aae0568)
Fewer inactive variants are shown than the library holds.

B1: tRNA (parent)
chain: GUUCCGUUGGCGUAAUGGUAACGCGUCUCCCUCCUAAGGAGAAGACUGCGGGUUCGAGUCCCGUACGGAACG

Variants of: B1
Experiment: yeast fitness relative to wild type (ratio to wild type); higher = fitter; tRNA-Arg(CCU), competitive growth, 37 C, YPD
Procedure, shortened: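 Variants of the tRNA-Arg(CCU) gene, chemically synthesised with a 3% per-site mutation rate at 69 sites, were placed at the native genomic locus in Saccharomyces cerevisiae. The pooled strains were competed in YPD at 37°C for 24 hours in six parallel replicates. Gene amplicons from the start population and from each end population were read by 100-nucleotide paired-end sequencing. Darwinian fitness relative to wild type came from changes in genotype frequencies; genotypes needed ≥ 100 starting reads, and estimates < 0.5 were set to 0.5.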

| Variant | yeast fitness |
| --- | --- |
| U3G C49A | 0.655 |
| U3G G39A A40G | ≤ 0.5 |
| C4A A14U A20C U28G U54C | ≤ 0.5 |
| U3G C22U C27U G56A | ≤ 0.5 |
| U3G C24G C49U G58A G63A | ≤ 0.5 |
| U3G A43U | 1.08 |
| U3G U7C A40U | 0.502 |
| U3G A20G A45G | 0.75 |
| U3G A14U G48C C49U C61A | ≤ 0.5 |
| U3G C22A G25C C33U A69C | 0.507 |
| U3C U54A C62U | ≤ 0.5 |
| U3G C4A G9A U64A | ≤ 0.5 |
| U3G C30G C62U | ≤ 0.5 |
| U3G C27U U35G A42U | ≤ 0.5 |
| U3G C5U U32C G41C C49U U59G | ≤ 0.5 |
| U3C U26G | 0.868 |
| C4A A14G G52C C66U | ≤ 0.5 |
| U3G A14C A20U | ≤ 0.5 |
| C4A A15G G17A C33U A57U U59C | ≤ 0.5 |
| U3G A45C | 0.973 |
| U3G A45G | 1 |
| U3G C22A C24U U35G A45U | ≤ 0.5 |
| U3G G10C C46U G48A | ≤ 0.5 |
| U3G C5U U32C G41C | ≤ 0.5 |

| Variant | yeast fitness |
| --- | --- |
| C4A A15G C31U C33U | ≤ 0.5 |
| U3G G6C C30U C33G A36C A40U | ≤ 0.5 |
| C4A A14G A15G G56C | ≤ 0.5 |
| U3G C29A C46U C61G | ≤ 0.5 |
| C4A A15G C33G C60A A70C | 0.599 |
| U3G C49U G58A G63A | 0.584 |
| U3G C11A C34G A45C | ≤ 0.5 |
| U3G A69U | 0.924 |
| U3C U26C G44C U54A A69C | ≤ 0.5 |
| U3G C4A A40U | 0.547 |
| U3G C46U G68C | 0.607 |
| U3G C11G G44A G48A | ≤ 0.5 |
| C4A A14U C29U | 0.657 |
| U3G A15G C24G G50A | 0.539 |
| U3G C46G G52C | ≤ 0.5 |
| U3G C5U C62A | ≤ 0.5 |
| U3G G17C C29U A37G C61U A70C | 0.512 |
| U3G U8A C24A A70G | ≤ 0.5 |
| U3G C30G G56A | ≤ 0.5 |
| U3G U35G A37U U47C G56C A69C | ≤ 0.5 |
| U3C U32C | 0.839 |
| C4A A15G G56C C60A | ≤ 0.5 |
| U3G C30U G48C | 0.593 |
| U3G C5G U19C U47A C55A G68A | ≤ 0.5 |

| Variant | yeast fitness |
| --- | --- |
| U3G C24A C30U A57C A69U | ≤ 0.5 |
| U3G C4G C49G | 0.826 |
| U3G G6A A14G C55G A65G | ≤ 0.5 |
| U3G C11U A43U A57U C66A | ≤ 0.5 |
| U3C U32C G58C | 1.04 |
| U3C U26G G67C | ≤ 0.5 |
| C4A A15C C55U G63C | ≤ 0.5 |
| U3G C49A G63U G67A | ≤ 0.5 |
| U3G C31U C49U A70C | ≤ 0.5 |
| U3G G9C A20G C29A G67U | ≤ 0.5 |
| C4A A14U C34U U54C | ≤ 0.5 |
| U3G G25A C61U | 0.733 |
| U3G C22A C24U U35G A45U G56A | ≤ 0.5 |
| U3G C11G U13A C30G C66U A69U | ≤ 0.5 |
| U3G C27U | 0.798 |
| U3G C30G A40G | 0.836 |
| U3G C24U C31U G50U A69U | 0.56 |
| U3G A70U | 0.831 |
| C4A A15G U32C U35C G67C A69U | ≤ 0.5 |
| C4A A15C | 0.544 |
| C4A A15U | 0.645 |
| U3G A20C A65U | 0.589 |
| C4A A14G C49A | ≤ 0.5 |
| U3G A14U A15U A20C C33G A40U C61G | 0.543 |

| Variant | yeast fitness |
| --- | --- |
| C4A A15G G56C | 0.583 |
| U3G C30A | 0.868 |
| U3G C30G | ≤ 0.5 |
| U3G A15G A21U C24U G38A | 0.571 |
| U3C U32C A42U | 0.686 |
| U3G U8A G18C G50C | ≤ 0.5 |
| U3C U59A | 0.846 |
| U3C U59G | 0.71 |
| U3G A37C G56A | 0.533 |
| U3G C31A A45C | ≤ 0.5 |
| U3G U26A A65G | ≤ 0.5 |
| U3G U13C A14U C29A A69C | 0.562 |
| C4A A14U A20C U28G G63A | 0.562 |
| U3C U59C A69C | 1.02 |
| U3G C55A G58A | ≤ 0.5 |
| U3G G52C C62A A65C A70U | ≤ 0.5 |
| C4A A14G C22G C29U | 0.569 |
| U3G C4A A40U A57G C62U | ≤ 0.5 |
| U3G A15G G23A | ≤ 0.5 |
| U3C U28C C33U A45U | 0.528 |
| U3G C5U G6A A65U | ≤ 0.5 |
| U3G C24U C31U C61U | 0.57 |
| C4A A14G G23C A65G | ≤ 0.5 |
| U3G U64G | 0.716 |

| Variant | yeast fitness |
| --- | --- |
| U3C U54C C61G | 0.577 |
| C4A A14G G18A G25C | ≤ 0.5 |
| U3G C62A | 0.75 |
| U3G U28A | 0.605 |
| U3G U28C | 0.888 |
| U3G A20C G44C U47C C61U | ≤ 0.5 |
| U3G G44C U54A | ≤ 0.5 |
| U3G G50A C62U | 1.04 |
| U3G G6A A14G G38C G41C C62G | ≤ 0.5 |
| U3G U53C A57G C66U A69U | ≤ 0.5 |
| U3G U8C A15U C49A | 0.597 |
| U3C U32G A37G | ≤ 0.5 |
| U3G U7G C22U C60G | ≤ 0.5 |
| U3G A15U | 0.633 |
| U3G A15G | 0.846 |
| U3G U19G | 0.641 |
| U3G U19C | 0.841 |
| C4A A15U U19A C27A C29U C33U A70U | ≤ 0.5 |
| U3C U26C A42U | 0.939 |
| U3G A36C A45C G58A G68C A70U | ≤ 0.5 |
| U3G U13A U16A C62U U64A | ≤ 0.5 |
| U3C U35G A57C A70C | ≤ 0.5 |
| U3G U26A C29A C34A G38A A65U | ≤ 0.5 |
| U3G C4U A14U A15U A20C C33G A40U C61G | 0.577 |

| Variant | yeast fitness |
| --- | --- |
| C4A A15G G17A C61G | ≤ 0.5 |
| U3G C4G G6C C29A A36C C62U | ≤ 0.5 |
| U3G A15G C24G G50A C55U C61U A65U | ≤ 0.5 |
| U3G C24A A40C | ≤ 0.5 |
| U3G C49U G58A | 0.901 |
| C4A A15G C33U | 0.753 |
| U3G U35A A70G | ≤ 0.5 |
| U3C U26A C33U C49U | ≤ 0.5 |
| U3G G12C A70C | 0.545 |
| U3G G48A | 0.856 |
| U3G G48U | 0.937 |
| U3G G10A A21C U28A G68C | ≤ 0.5 |
| U3G C31G U64A C66U G68C | ≤ 0.5 |
| U3G C5U U32A C33U | 0.595 |
| U3G C31G | 0.874 |
| U3G C31A | 0.747 |
| U3G U13C A14U C29A C55U | 0.611 |
| U3G C5U G39A C49U | ≤ 0.5 |
| U3G C5U U26A G68A | ≤ 0.5 |
| U3G U13A | 1.1 |
| U3G C11U U19C A20U A43U C62G C66A A69C | ≤ 0.5 |
| U3G G23A A36U A43G C61A A70G | ≤ 0.5 |
| U3G U16G | 1.02 |
| U3G A42U C49U | 0.613 |

| Variant | yeast fitness |
| --- | --- |
| U3G G18A G25A C29A | ≤ 0.5 |
| U3C U47C | 0.866 |
| U3C U47G | 0.7 |
| U3C U47A | 0.907 |
| U3G C5U C31A A65U | ≤ 0.5 |
| U3G G12C A42U G67C | ≤ 0.5 |
| U3G C49G C60G C62G G63A | ≤ 0.5 |
| U3G C55U C66U | ≤ 0.5 |
| U3G A14U C29U A37G G51A | ≤ 0.5 |
| U3G U47C | 0.901 |
| C4A A14G C24U U32G A43G | ≤ 0.5 |
| C4A A14U A43C A65U | ≤ 0.5 |
| U3G G6A A36U G48C G52C A57U C60G | 0.569 |
| U3G A15G A21G U26C C29G C30U C49U A57U | ≤ 0.5 |
| U3G U16A A65G | 0.664 |
| U3G C33A G52A | 0.651 |
| U3G C4G G6C C29A A36C G52C | ≤ 0.5 |
| U3G C11U A70G | 0.576 |
| U3G C33U A37C A65C | ≤ 0.5 |
| C4A A14C | 0.591 |
| U3G C27G C49G A70G | ≤ 0.5 |
| U3G C11A C34G A45C G52C | 0.546 |
| U3G G25A | 0.768 |
